In brackets after ≈: the same amount, converted by molar mass. Activity calls are given as the source filed them. The rule behind the calls is not given here.
Legend:
Bacillus cereus [1] = test: Antimicrobial activity against Bacillus cereus MTCC 7350 assessed as diameter of inhibition zone at 80 uM after 24 hrs by Kirby -Baur disc diffusion method; type: functional; settings: MTCC 7350, 24 h, read-out: DIZ
Procedure, shortened: (§1)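 Kirby-Bauer disc diffusion was used. Acetone stocks (160 µM) were serially doubled down to 80, 40 and 20 µM. 4 µL of each went onto 5 mm sterile paper discs, which were dried 30 min at 50 °C. Inoculum was 1.5 × 10⁸ CFU/mL diluted to 3 × 10² CFU/mL, and 50 µL was spread on Mueller-Hinton agar. After 24 h at 37 °C the inhibition-zone diameter was measured. Ciprofloxacin served as positive control.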

Curvularia lunata [2] = test: Antifungal activity against Curvularia lunata MTCC 581 after 48 hrs; type: functional; settings: MTCC 581, 48 h
Salmonella typhi [3] = test: Antimicrobial activity against Salmonella typhi ATCC 23564 assessed as diameter of inhibition zone at 80 uM after 24 hrs by Kirby -Baur disc diffusion method; type: functional, Salmonella enterica subsp. enterica serovar Typhi; settings: Salmonella enterica, ATCC 23564, 24 h; read-out: DIZ
Salmonella typhi [4] = test: Antimicrobial activity against Salmonella typhi ATCC 23564 assessed as diameter of inhibition zone at 40 uM after 24 hrs by Kirby -Baur disc diffusion method; type: functional, Salmonella enterica subsp. enterica serovar Typhi; settings: Salmonella enterica, ATCC 23564, 24 h; read-out: DIZ
Staphylococcus aureus [5] = test: Antimicrobial activity against Staphylococcus aureus ATCC 11632 assessed as diameter of inhibition zone at 40 uM after 24 hrs by Kirby -Baur disc diffusion method; type: functional; settings: ATCC 11632, 24 h, read-out: DIZ; procedure, shortened: as §1
Trichoderma viride [6] = test: Antifungal activity against Trichoderma viride MTCC 1107 after 48 hrs; type: functional; settings: MTCC 1107, 48 h
Bacillus cereus [7] = test: Antimicrobial activity against Bacillus cereus MTCC 7350 after 24 hrs by broth micro serial dilution method; type: functional; settings: MTCC 7350, 24 h
Procedure, shortened: (§2)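 This was broth microdilution in autoclaved Mueller-Hinton broth. 150 µL of compound per well was serially diluted […], and 50 µL of test organism was added. Plates were incubated 24 h at 37 °C and optical density was read.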

Aspergillus niger [8] = test: Antifungal activity against Aspergillus niger MTCC 1108 after 48 hrs; type: functional; settings: MTCC 1108, 48 h
Mus musculus = test: Antiinflammatory activity in mouse assessed as inhibition of carrageenan-induced increase in paw volume at 200 mg/kg administered 1 hr prior to carrageenan challenge measured after 3 hrs relative to control; type: functional
Procedure, shortened: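 Mice were fasted 2 h and placed in groups of five. Controls received saline i.p. Phenylbutazone was given at 100 mg/kg i.p., curcumin at 200 mg/kg i.p., and derivatives at 200 mg/kg. After 1 h, 0.1 mL of 1% carrageenan in saline was injected subplantar into the right hind paw. Paw volume was followed by plethysmometer for 3 h, and % inhibition was calculated as (Vc − Vt)/Vc × 100.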

Staphylococcus aureus [9] = test: Antimicrobial activity against Staphylococcus aureus ATCC 11632 assessed as diameter of inhibition zone at 20 uM after 24 hrs by Kirby -Baur disc diffusion method; type: functional; settings: ATCC 11632, 24 h, read-out: DIZ; procedure, shortened: as §1
Pseudomonas aeruginosa [10] = test: Antimicrobial activity against Pseudomonas aeruginosa ATCC 15499 assessed as diameter of inhibition zone at 20 uM after 24 hrs by Kirby -Baur disc diffusion method; type: functional; procedure, shortened: as §1
Pseudomonas aeruginosa [11] = test: Antimicrobial activity against Pseudomonas aeruginosa ATCC 15499 assessed as diameter of inhibition zone at 80 uM after 24 hrs by Kirby -Baur disc diffusion method; type: functional; settings: ATCC 15499, 24 h, read-out: DIZ; procedure, shortened: as §1
Aspergillus flavus [12] = test: Antifungal activity against Aspergillus flavus MTCC 1021 assessed as zone of inhibition at 40 uM after 48 hrs by disc diffusion method; type: functional; settings: MTCC 1021, 48 h, read-out: IZ
Procedure, shortened: (§3)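 Spores from 4-day potato dextrose agar cultures, suspended in sterile water at 1.5 × 10⁵ CFU/mL. 0.2 mL was spread on potato dextrose agar. 5 mm filter-paper discs soaked with test compound were laid on the lawn. Incubation was 48 h at 28 °C, then the inhibition zone was measured in mm. Fluconazole was the positive control and acetone the negative control.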

Aspergillus flavus [13] = test: Antifungal activity against Aspergillus flavus MTCC 1021 assessed as zone of inhibition at 20 uM after 48 hrs by disc diffusion method; type: functional; procedure, shortened: as §3
Escherichia coli [14] = test: Antimicrobial activity against Escherichia coli ATCC 35218 after 24 hrs by broth micro serial dilution method; type: functional; settings: ATCC 35218, 24 h; procedure, shortened: as §2
Escherichia coli [15] = test: Antimicrobial activity against Escherichia coli ATCC 35218 assessed as diameter of inhibition zone at 20 uM after 24 hrs by Kirby -Baur disc diffusion method; type: functional; settings: ATCC 35218, 24 h, read-out: DIZ; procedure, shortened: as §1
Escherichia coli [16] = test: Antimicrobial activity against Escherichia coli ATCC 35218 assessed as diameter of inhibition zone at 40 uM after 24 hrs by Kirby -Baur disc diffusion method; type: functional; settings: ATCC 35218, 24 h, read-out: DIZ; procedure, shortened: as §1
Escherichia coli [17] = test: Antimicrobial activity against Escherichia coli ATCC 35218 assessed as diameter of inhibition zone at 80 uM after 24 hrs by Kirby -Baur disc diffusion method; type: functional; settings: ATCC 35218, 24 h, read-out: DIZ; procedure, shortened: as §1
Salmonella typhi [18] = test: Antimicrobial activity against Salmonella typhi ATCC 23564 after 24 hrs by broth micro serial dilution method; type: functional, Salmonella enterica subsp. enterica serovar Typhi; settings: Salmonella enterica, ATCC 23564, 24 h
Curvularia lunata [19] = test: Antifungal activity against Curvularia lunata MTCC 581 assessed as zone of inhibition at 80 uM after 48 hrs by disc diffusion method; type: functional; settings: MTCC 581, 48 h, read-out: IZ; procedure, shortened: as §3
HepG2 = test: Cytotoxicity against human HepG2 cells after 24 hrs by MTT assay; type: functional, cell-based
Procedure, shortened: (§4)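 The MTT assay seeded 5 × 10⁴ cells per well and grew them 24 h in RPMI 1640 with compound at 2.5–200 µM. Medium without cells was the blank and adriamycin the positive control. MTT was added for 4 h at 37 °C, formazan was solubilised, and absorbance was read at 570 nm. IC50 is the concentration that cuts viability 50% against untreated cells.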

Aspergillus flavus [20] = test: Antifungal activity against Aspergillus flavus MTCC 1021 after 48 hrs; type: functional; settings: MTCC 1021, 48 h
Pseudomonas aeruginosa [21] = test: Antimicrobial activity against Pseudomonas aeruginosa ATCC 15499 after 24 hrs by broth micro serial dilution method; type: functional; settings: ATCC 15499, 24 h; procedure, shortened: as §2
HCT-116 = test: Cytotoxicity against human HCT116 cells after 24 hrs by MTT assay; type: functional, cell-based; procedure, shortened: as §4
Curvularia lunata [22] = test: Antifungal activity against Curvularia lunata MTCC 581 assessed as zone of inhibition at 40 uM after 48 hrs by disc diffusion method; type: functional; settings: MTCC 581, 48 h, read-out: IZ; procedure, shortened: as §3
Trichoderma viride [23] = test: Antifungal activity against Trichoderma viride MTCC 1107 assessed as zone of inhibition at 20 uM after 48 hrs by disc diffusion method; type: functional; settings: MTCC 1107, 48 h, read-out: IZ; procedure, shortened: as §3
Staphylococcus aureus [24] = test: Antimicrobial activity against Staphylococcus aureus ATCC 11632 after 24 hrs by broth micro serial dilution method; type: functional; settings: ATCC 11632, 24 h; procedure, shortened: as §2
Staphylococcus aureus [25] = test: Antimicrobial activity against Staphylococcus aureus ATCC 11632 assessed as diameter of inhibition zone at 80 uM after 24 hrs by Kirby -Baur disc diffusion method; type: functional; settings: ATCC 11632, 24 h, read-out: DIZ; procedure, shortened: as §1
Bacillus cereus [26] = test: Antimicrobial activity against Bacillus cereus MTCC 7350 assessed as diameter of inhibition zone at 40 uM after 24 hrs by Kirby -Baur disc diffusion method; type: functional; settings: MTCC 7350, 24 h, read-out: DIZ; procedure, shortened: as §1
Bacillus cereus [27] = test: Antimicrobial activity against Bacillus cereus MTCC 7350 assessed as diameter of inhibition zone at 20 uM after 24 hrs by Kirby -Baur disc diffusion method; type: functional; settings: MTCC 7350, 24 h, read-out: DIZ; procedure, shortened: as §1
QG-56 = test: Cytotoxicity against human QG56 cells after 24 hrs by MTT assay; type: functional, cell-based; procedure, shortened: as §4
Salmonella typhi [28] = test: Antimicrobial activity against Salmonella typhi ATCC 23564 assessed as diameter of inhibition zone at 20 uM after 24 hrs by Kirby -Baur disc diffusion method; type: functional, Salmonella enterica subsp. enterica serovar Typhi; settings: Salmonella enterica, ATCC 23564, 24 h; read-out: DIZ
Curvularia lunata [29] = test: Antifungal activity against Curvularia lunata MTCC 581 assessed as zone of inhibition at 20 uM after 48 hrs by disc diffusion method; type: functional; settings: MTCC 581, 48 h, read-out: IZ; procedure, shortened: as §3
Aspergillus niger [30] = test: Antifungal activity against Aspergillus niger MTCC 1108 assessed as zone of inhibition at 80 uM after 48 hrs by disc diffusion method; type: functional; settings: MTCC 1108, 48 h, read-out: IZ; procedure, shortened: as §3
Trichoderma viride [31] = test: Antifungal activity against Trichoderma viride MTCC 1107 assessed as zone of inhibition at 40 uM after 48 hrs by disc diffusion method; type: functional; settings: MTCC 1107, 48 h, read-out: IZ; procedure, shortened: as §3
Aspergillus flavus [32] = test: Antifungal activity against Aspergillus flavus MTCC 1021 assessed as zone of inhibition at 80 uM after 48 hrs by disc diffusion method; type: functional; settings: MTCC 1021, 48 h, read-out: IZ; procedure, shortened: as §3
Pseudomonas aeruginosa [33] = test: Antimicrobial activity against Pseudomonas aeruginosa ATCC 15499 assessed as diameter of inhibition zone at 40 uM after 24 hrs by Kirby -Baur disc diffusion method; type: functional; settings: ATCC 15499, 24 h, read-out: DIZ; procedure, shortened: as §1
Trichoderma viride [34] = test: Antifungal activity against Trichoderma viride MTCC 1107 assessed as zone of inhibition at 80 uM after 48 hrs by disc diffusion method; type: functional; settings: MTCC 1107, 48 h, read-out: IZ; procedure, shortened: as §3
HeLa = test: Cytotoxicity against human HeLa cells after 24 hrs by MTT assay; type: functional, cell-based; procedure, shortened: as §4
Aspergillus niger [35] = test: Antifungal activity against Aspergillus niger MTCC 1108 assessed as zone of inhibition at 20 uM after 48 hrs by disc diffusion method; type: functional; settings: MTCC 1108, 48 h, read-out: IZ; procedure, shortened: as §3
Aspergillus niger [36] = test: Antifungal activity against Aspergillus niger MTCC 1108 assessed as zone of inhibition at 40 uM after 48 hrs by disc diffusion method; type: functional; settings: MTCC 1108, 48 h, read-out: IZ; procedure, shortened: as §3

Compound: COc1ccc(NS(=O)(=O)c2ccc(/N=C(/C=C(O)/C=C/c3ccc(O)c(OC)c3)\C=C\c3ccc(O)c(OC)c3)cc2)nn1
- zone of inhibition at 80 µM (Bacillus cereus [1]): 14 mm
- MIC (Curvularia lunata [2]): 20 µM (≈ 12.6 µg/mL)
- zone of inhibition at 80 µM (Salmonella typhi [3]): 19 mm
- zone of inhibition at 40 µM (Salmonella typhi [4]): 16 mm
- zone of inhibition at 40 µM (Staphylococcus aureus [5]): 14 mm
- MIC (Trichoderma viride [6]): 20 µM (≈ 12.6 µg/mL)
- MIC (Bacillus cereus [7]): 20 µM (≈ 12.6 µg/mL)
- MIC (Aspergillus niger [8]): 40 µM (≈ 25.2 µg/mL)
- inhibition in vivo at 200 mg/kg (Mus musculus): 35.4%
- zone of inhibition at 20 µM (Staphylococcus aureus [9]): 9 mm
- diameter of the inhibition zone (DIZ) (Pseudomonas aeruginosa [10]): inactive
- zone of inhibition at 80 µM (Pseudomonas aeruginosa [11]): 14 mm
- zone of inhibition at 40 µM (Aspergillus flavus [12]): 9 mm
- inhibition zone (IZ) (Aspergillus flavus [13]): inactive
- MIC (Escherichia coli [14]): 20 µM (≈ 12.6 µg/mL)
- zone of inhibition at 20 µM (Escherichia coli [15]): 16 mm
- zone of inhibition at 40 µM (Escherichia coli [16]): 18 mm
- zone of inhibition at 80 µM (Escherichia coli [17]): 21 mm
- MIC (Salmonella typhi [18]): 20 µM (≈ 12.6 µg/mL)
- zone of inhibition at 80 µM (Curvularia lunata [19]): 18 mm
- IC50 (HepG2): 25 µM
- MIC (Aspergillus flavus [20]): > 80 µM
- MIC (Pseudomonas aeruginosa [21]): 20 µM (≈ 12.6 µg/mL)
- IC50 (HCT-116): 25 µM
- zone of inhibition at 40 µM (Curvularia lunata [22]): 15 mm
- zone of inhibition at 20 µM (Trichoderma viride [23]): 12 mm
- MIC (Staphylococcus aureus [24]): 20 µM (≈ 12.6 µg/mL)
- zone of inhibition at 80 µM (Staphylococcus aureus [25]): 17 mm
- zone of inhibition at 40 µM (Bacillus cereus [26]): 11 mm
- zone of inhibition at 20 µM (Bacillus cereus [27]): 9 mm
- IC50 (QG-56): 25 µM
- zone of inhibition at 20 µM (Salmonella typhi [28]): 13 mm
- zone of inhibition at 20 µM (Curvularia lunata [29]): 12 mm
- zone of inhibition at 80 µM (Aspergillus niger [30]): 14 mm
- zone of inhibition at 40 µM (Trichoderma viride [31]): 16 mm
- zone of inhibition at 80 µM (Aspergillus flavus [32]): 10 mm
- zone of inhibition at 40 µM (Pseudomonas aeruginosa [33]): 10 mm
- zone of inhibition at 80 µM (Trichoderma viride [34]): 19 mm
- IC50 (HeLa): 50 µM
- zone of inhibition at 20 µM (Aspergillus niger [35]): 10 mm
- zone of inhibition at 40 µM (Aspergillus niger [36]): 14 mm

Source: ChEMBL document CHEMBL2384906, “Biological activity, design, synthesis and structure activity relationship of some novel derivatives of curcumin containing sulfonamides” (Eur J Med Chem, 2013)
